S1P3 antag – antagonists of human S1P3 receptor; Q99500; CHO S1P3 NFAT-BLA reporter, FRET fluorescence, antagonist mode; inhibition, % at 4.98 µM; 170,000 tested, 0.27% active;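 active = inhibition above the plate cutoff, the mean inhibition of test wells on that plate plus 3 SD, cut at about 28% in these data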;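 note: cells challenged with S1P at its EC80 of 0.8 µM; blue over green emission ratio from cleaved BLA substrate after 4 h stimulation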
Target sequence (Q99500 whole entry, looked up): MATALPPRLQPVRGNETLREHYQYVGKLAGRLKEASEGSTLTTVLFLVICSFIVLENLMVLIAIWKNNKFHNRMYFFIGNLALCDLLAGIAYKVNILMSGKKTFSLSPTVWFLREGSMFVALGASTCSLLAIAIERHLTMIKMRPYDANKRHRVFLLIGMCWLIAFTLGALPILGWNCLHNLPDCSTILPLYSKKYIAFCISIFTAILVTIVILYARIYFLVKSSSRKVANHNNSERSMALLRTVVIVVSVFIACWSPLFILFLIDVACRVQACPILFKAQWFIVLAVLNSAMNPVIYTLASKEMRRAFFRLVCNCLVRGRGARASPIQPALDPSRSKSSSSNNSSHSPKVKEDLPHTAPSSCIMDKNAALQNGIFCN
Hsp70 act – switches on Hsp70 transcription; HeLa Hsp70 promoter luciferase reporter, luminescence; scaled: vehicle 0, proteasome-inhibitor control 100%; activation, % at 10 µM; 200,000 tested, 0.04% active; AID 1203;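 active = activation above the mean across all tested compounds plus 3 SD, cutoff set per campaign, cut at about 5.5% in these data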
CHOP inhibitor – CHOP inhibition in unfolded protein response. CHO-K1 CHOP-promoter luciferase, tunicamycin-induced, 15-18 h. inhibition, % at 10 µM. 220,000 tested, 3.8% active;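 active = compounds that reduced the stress-induced luciferase reporter signal by more than about 70% of percent inhibition, limit read from the data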
MDM2 E3 inh – Mdm2 E3 ligase (human) inhibition | cell-based MDM2 ubiquitination luciferase reporter, 2 h; 0 = plate control, 100 = twice control, blank-subtracted | signal enhancement, % at 5 µM | 210,000 tested, 0.11% active;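 active = signal enhancement of 30% or more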;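 note: luminescence tracks abundance of the self-degrading MDM2-luciferase fusion protein; higher signal means inhibition of MDM2 E3 ligase activity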
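Material: stable MDM2–luciferase fusion reporter cells / Quantity: 2000 cells/well / Dosing: single 5 µM compound dose, 0.2% final DMSO / Buffer or medium: DMEM / Schedule: 4 h cell settling then 2 h compound exposure, 37 °C / Detection: luminescence with SteadyLite reagent, 15 min at room temperature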
Numbers stand for hits; 0 = inactive; - = not tested or not shown. The list is not random: actives were taken first. Their share in the collection is about 4%.

SMILES | S1P3 antag | Hsp70 act | CHOP inhibitor | MDM2 E3 inh
CC1=C(C(=O)OCc2ccccc2)C(c2cccnc2)c2c(n(C)c(=O)n(C)c2=O)N1 (configuration not stated) | - | 0 | 85 | 0
COc1ccc(C2C(=O)N(C3CCCCC3)CC(=O)N2CC2COc3ccccc3O2)cc1 (configuration not stated) | - | 0 | 0 | 0
O=c1[nH]c2cc3c(cc2cc1CN(Cc1nnnn1CC1CCCO1)C1CCCCC1)OCO3 (configuration not stated) | 0 | 0 | 0 | 0
COc1ccc(C(=O)OCC2CC(c3ccccc3)N(C)O2)cc1 (configuration not stated) | - | 0 | 80 | 0
O=C(CN1CCOCC1)N/N=C/C(Br)=C\c1ccccc1 | 0 | 0 | 0 | 0
Fc1ccc(-n2nnc(-c3cnc4ccccc4c3)n2)cc1 | 0 | 0 | 71.5 | -
CCN1C(=O)CSC1=NC12CC3CC(CC(C3)C1)C2 | - | 0 | 0 | 0
Cc1cccc(C(=O)N/C(=C\c2ccc(C)o2)C(=O)O)c1 | 0 | - | 0 | 0
CCOc1ccc(CCNC(=O)CN2C(=O)NC(CCSC)C2=O)cc1OCC (configuration not stated) | 0 | 0 | 0 | 0
O=C(O)CCCCCN1C(=O)C(O)=C(C(=O)/C=C/c2ccccc2)C1c1ccccc1[N+](=O)[O-] (configuration not stated) | 0 | 0 | 0 | 0
CC(CCc1ccccc1)NC(=O)COC(=O)c1ccc(S(C)(=O)=O)c([N+](=O)[O-])c1 (configuration not stated) | 0 | 0 | 101 | 0
C=CCc1c(C)nc2c(C)cccc2c1SC(=N)N | 0 | - | 0 | 0
CCOC(=O)NC(NCc1ccccc1Cl)(C(F)(F)F)C(F)(F)F | - | 0 | 95 | 0
COc1ccc(CCC(=O)N2CCc3ccccc32)cc1 | 0 | 0 | 0 | 0
CCOC(=O)Cc1csc(NC(=O)CSc2nnc(-c3ccc(F)cc3)o2)n1 | 0 | 0 | 78 | 0
COc1ccc(Nc2oc(COc3ccc(Cl)cc3)nc2C#N)cc1 | 0 | 0 | 0 | 0
COc1ccc(N2CCN(C(c3ccccc3OC)c3nnnn3C3CCCC3)CC2)cc1 (configuration not stated) | 0 | 0 | 0 | 0
COc1ccc(C(N)=S)c(OC)c1 | 0 | 0 | 0 | 0
COc1ccccc1N1CCN(C(c2cc3cc(C)ccc3[nH]c2=O)c2nnnn2C2CCCC2)CC1 (configuration not stated) | 0 | 0 | 91 | 0
Cc1ccccc1C(=O)Oc1ccc(-c2csnn2)cc1 | 0 | - | 0 | 0
Cc1ccccc1NCC(=O)N/N=C/C(Br)=C/c1ccccc1 | - | 0 | 94 | 0
COc1ccc(-c2nc(C#N)c(NCCc3ccccc3)o2)cc1 | 0 | 0 | 89.6 | 0
CCc1sc(C(=O)Nc2cccc(C(C)=O)c2)cc1C | 0 | 0 | 0 | 0
CCOC(=O)c1cncc(O)c1 | 0 | - | 0 | 0
O=C(CSCc1ccccc1)N=Nc1c(O)[nH]c2ccccc12 | 0 | 0 | 0 | -
SMILES | S1P3 antag | Hsp70 act | CHOP inhibitor | MDM2 E3 inh
O=C(Nc1ccc(-c2nnc3n2CCCCC3)cc1)c1cc2ccccc2o1 | 0 | 0 | 0 | 0
Cc1ccc(-c2cn3nc(C)c(C)nc3n2)cc1 | 0 | 0 | 81.3 | 0
COc1ccc(Nc2oc(-c3ccc(OC)cc3)nc2C#N)cc1 | 0 | - | 0 | 0
CCCCCCOC(=O)Sc1nc2ccccc2o1 | - | 0 | 95 | 0
CCOc1ccc(Nc2oc(-c3ccc(Cl)cc3)nc2C#N)cc1 | - | 0 | 75 | 0
Cc1nn(C)cc1C(=O)Nc1cc(Oc2ccc(Cl)cc2)cc([N+](=O)[O-])c1 | - | 0 | 81.7 | 0
COc1cc(/C=C(/C#N)c2nc3ccccc3[nH]2)ccc1Oc1ncccc1[N+](=O)[O-] | - | 0 | 92 | 0
CCOC(=O)c1nn(C)c(C)c1Cl | 0 | 0 | 0 | 0
Cc1cc(Cl)ccc1OC(C)C(=O)Nc1ccc([N+](=O)[O-])cn1 (configuration not stated) | 0 | 0 | 75 | 0
O=S(=O)(NCc1cc(-c2ccc(Cl)cc2)no1)c1ccccc1 | - | 0 | 0 | 0
COc1ccccc1N(CN1C(=O)c2ccccc2C1=O)C(=O)c1cccc(C)c1 | 0 | 0 | 0 | 0
Cc1cc(C)c2nc(NC(=O)[C@@H](NC(=O)c3cccc(S(=O)(=O)N4CCOCC4)c3)C(C)C)sc2c1 | 0 | 0 | 93 | 0
Cc1ccc2c(c1)C(c1ccccc1)CC(=O)O2 (configuration not stated) | 0 | - | 0 | 0
Cc1ccc(S(=O)(=O)Oc2ccc3c(c2)O/C(=C\c2cccnc2)C3=O)cc1 | - | 0 | 78 | 0
COc1cc(/C=C/C(=O)NCCn2c(C)cc3ccccc32)cc(OC)c1OC | 0 | 0 | 0 | -
CC(=O)N1c2ccccc2C2(O)N=C(C)SC12 (configuration not stated) | 0 | 0 | 104.8 | 0
CC(C)c1nc(N2CCN(C(=O)c3ccccc3)CC2)c(C#N)c2c1COC(C)(C)C2 | 0 | 0 | 91 | 0
COc1ccc2nc(/C(C#N)=C\c3ccc(Oc4ccc([N+](=O)[O-])cn4)cc3)[nH]c2c1 | 0 | 0 | 71 | 0
CCCN1CCC(NC(=O)Nc2ccc(Br)cc2)CC1 | 0 | 0 | 0 | 0
COc1ccc(CN(CCO)CCO)cc1[N+](=O)[O-] | 0 | 0 | 0 | 0
O=C1C(C=Nc2ccc(F)cc2)=C(O)c2ccccc21 | 0 | 0 | 0 | 0
N#Cc1ccc(/C=C\c2nccc3c2[nH]c2ccccc23)cc1 | 0 | 0 | 77.9 | 0
CCN1CCCC1CNC(=O)c1nn(-c2ccc(C)cc2)c(=O)c2c1c1ccccc1n2C (configuration not stated) | 0 | - | - | -
COC(=O)Cc1ccc(NC(=O)c2ccc(C(C)(C)C)cc2)cc1 | - | 0 | 72 | 0
Cc1ccc(Sc2nnc(-c3ccccc3)cc2C#N)cc1 | - | 0 | 0 | 0
SMILES | S1P3 antag | Hsp70 act | CHOP inhibitor | MDM2 E3 inh
CCOC(=O)c1ccccc1NC(=O)COc1cc(=O)n(CC)c2ccccc12 | - | 0 | 0 | 0
Cc1ccc(/C(N)=N/OC(=O)COc2ccccc2Cl)cc1 | - | 0 | 70 | 0
O=C(Nc1nc2c(s1)CCCC2)c1cc(-c2ccccc2)nc2ccccc12 | 0 | 0 | 81 | 0
COc1ccc(Sc2nnc(-c3ccccc3)cc2C#N)cc1 | - | 0 | 90 | 0
COc1ccc(CC2S/C(=N/N=C/c3ccc(O)cc3)NC2=O)cc1 (configuration not stated) | 0 | 0 | 0 | 0
CCOC(=O)Cn1nnc(-c2ccc(OCC(C)C)cc2)n1 | 0 | 0 | 71 | 0
CCOC(=O)c1cc2n(c1/N=C/N(C)C)-c1ccccc1C2=O | - | 0 | 0 | 0
COc1cccc(OC)c1Nc1nc(C)nc2c1nnn2Cc1ccccc1Cl | 0 | 0 | 0 | 0
COc1ccc(-n2c(N)c(C(=O)Nc3c(C)n(C)n(-c4ccccc4)c3=O)c3nc4ccccc4nc32)cc1 | 0 | - | 0 | 0
CCOc1ccc(N(CC(=O)Nc2ccc(F)c(F)c2)S(=O)(=O)c2c(C)noc2C)cc1 | 0 | 0 | 90 | 0

Source: PubChem BioAssay
